# Source: PubChem (several laboratories)
# An excerpt weighted towards active compounds, which were near 3.7% of everything screened.
# GPR7 antag: antagonists of human GPR7 (neuropeptides B/W receptor 1). P48145. GPR7-expressing cells, fluorescence antagonist assay. inhibition, % at 4.4 µM. hit rate 1.1% among 290,000. AID 1861; in the data active means inhibition above about 16%, passing the limit was not always enough;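 further: cells stimulated with the agonist NPW; 0% = agonist with vehicle and 100% = vehicle without agonist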
# EP2 modulator: modulates human prostaglandin E2 receptor EP2 signaling | induction, % at 25 µM | EP2-expressing cells, cAMP HTRF FRET, PGE2 co-stimulation | hit rate 0.83% among 260,000 | P43116;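 active means compounds whose cAMP rise, as percent of the full-agonist control response, exceeds 60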;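 further: rat C6 glioma line stably carrying human EP2 under a CMV promoter; the protocol text gives 20 µM as final concentration; 100% = response of wells given 1 µM PGE2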
# OX1R antag-1: antagonists of human orexin 1 receptor; CHO/OX1R cells, Fluo-8 calcium fluorescence, orexin A; inhibition, % at 5 µM; hit rate 0.43% among 330,000;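 active means inhibition above its plate's threshold, mean inhibition of all tested compounds on the plate plus 3 SD, cut at about 37% in these data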;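 further: 0% = orexin A challenge wells and 100% = SB-334867-A antagonist wells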
# Target sequence (O43613 whole entry, looked up): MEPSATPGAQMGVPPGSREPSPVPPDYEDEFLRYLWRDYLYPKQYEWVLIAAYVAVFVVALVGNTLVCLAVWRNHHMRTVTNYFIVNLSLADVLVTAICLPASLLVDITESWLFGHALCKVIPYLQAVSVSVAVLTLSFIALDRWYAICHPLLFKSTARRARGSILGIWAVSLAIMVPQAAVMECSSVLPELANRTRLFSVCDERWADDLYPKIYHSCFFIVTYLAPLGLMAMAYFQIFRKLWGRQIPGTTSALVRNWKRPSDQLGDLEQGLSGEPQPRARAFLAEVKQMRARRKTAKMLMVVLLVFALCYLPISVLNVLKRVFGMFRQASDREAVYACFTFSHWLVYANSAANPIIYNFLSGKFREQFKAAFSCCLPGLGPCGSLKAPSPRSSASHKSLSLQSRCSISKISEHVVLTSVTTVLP
# EP2 antag: blocks the human prostaglandin E2 receptor EP2. AID 1422. C6 glioma cells expressing human EP2, cAMP TR-FRET; cells stimulated with saturating PGE2. inhibition, % at 25 µM. P43116. hit rate 0.52% among 260,000;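 active means percent inhibition above 40 after rounding to a whole number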;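 further: rat C6 glioma host cells with rolipram phosphodiesterase inhibitor present; the protocol text gives 20 µM as final concentration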
# CHO parental Ca: counter-screen: ATP calcium response change in parental CHO cells; parental CHO-K1, ATP-induced calcium, Fluo-8 fluorescence; inhibition, % at 5.6 µM; hit rate 0.63% among 330,000; AID 463079;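 active means inhibition above that plate's mean sample inhibition plus 3 SD, cut at about 26% in these data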;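 further: 0% = ATP-challenged DMSO wells and 100% = DMSO wells without ATP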
#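 Assay system: parental CHO cells; Read-out basis: percent inhibition of ATP-evoked calcium rise, normalized to controls; Benchmarks: ATP and no-ATP DMSO wells; Compound dosing: single nominal dose of 5.6 µM per compound; Signal: Fluo-8 calcium dye fluorescence; Also added: ATP as calcium-mobilizing challenge; Repeats: singlicate.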
# OX1R antag-2: OX1R (human) antagonism. OX1R-expressing cells, FRET antagonist read-out. inhibition, % at 6.6 µM. hit rate 1.8% among 330,000; in the data active means inhibition mostly above about 38%, no sharp cut-off; inactive means mostly below about 40%;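 further: 0% = agonist challenge alone and 100% = reference antagonist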
# GPR7 antag cf: confirmation of human GPR7 antagonists; shares compounds with GPR7 antag; GPR7-expressing cells, calcium fluorescence antagonist mode; inhibition, % at 4.4 µM; hit rate 52% among 2,400; AID 1952; in the data active means inhibition above about 24%;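 further: stimulated with the GPR7 agonist NPW; 0% = agonist plus vehicle and 100% = vehicle alone without agonist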
# MCHR1 antag: antagonizes human MCHR1, a GPR7 antagonist counter-screen; hit rate 62% among 2,400; inhibition, % at 4.4 µM; shares compounds with GPR7 antag; MCHR1-expressing cells, fluorescence antagonist assay; in the data active means inhibition above about 22%;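 further: 0% = vehicle with agonist and 100% = vehicle without agonist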
# * = called active by the depositor; nt = no result given.
SMILES,GPR7 antag,EP2 modulator,OX1R antag-1,EP2 antag,CHO parental Ca,OX1R antag-2,GPR7 antag cf,MCHR1 antag
O=C(O)CSc1nc2ccccc2[nH]1,27*,37,-20,6,-1,20,-9,14
O=C(OCC(=O)N1CCN(S(=O)(=O)c2ccccc2)CC1)c1ccc([N+](=O)[O-])o1,29*,-57,0,4,-9,63,-5,-1
COC(=O)c1cccc(NC(=O)NC(=O)c2ccccc2Cl)c1,4,-14,-46,8,-19,6,nt,nt
COc1ccc(CNCCC(c2ccc(F)cc2)c2ccc(OC(C)C)cc2)cc1OC (stereo unspecified),32*,-20,-1,1,5,6,43*,77*
Cc1ccc(NCc2nnc(SCC(=O)OC3CCCCC3)o2)c(C)c1,28*,14,-14,12,4,9,23,23*
COc1ccccc1CNC(=O)CN(C)Cc1ccc(SC)cc1,26*,nt,-22,nt,-19,23,37*,36*
Cc1cc(-c2ccccc2)c2c(n1)sc1c(O)cc(=O)[nH]c12,1,27,0,18,-17,-1,nt,nt
CS(=O)(=O)N1CCc2cc(-c3csc(NC(=O)Cc4cccs4)n3)ccc21,39*,0,0,8,1,17,69*,83*
COc1cc(CNC2CCCC2)cc(Cl)c1OCc1ccc(F)cc1,26*,-48,-5,10,-9,9,25*,22*
CC1CN(C(=O)Nc2cccc(C(F)(F)F)c2)CC(C)O1 (stereo unspecified),27*,-74,3,3,8,22,24*,36*
Cc1ccc(CN2C(=O)N/C(=C\c3ccc(N4CCOCC4)cc3)C2=O)cc1,0,14,-19,7,-15,15,nt,nt
O=C(O)CC1C(=O)NCCN1CCCc1ccccc1 (stereo unspecified),-14,0,3,11,-7,7,nt,nt
COc1ccc(-n2c(=S)[nH]c3cc(C(=O)Nc4ccccc4OC)ccc3c2=O)c(OC)c1,31*,nt,-9,nt,-12,8,24*,46*
CCc1cccc2c(C(=O)C(NCCCOC)c3ccccc3)c[nH]c12 (stereo unspecified),35*,nt,5,nt,-1,36,43*,30*
O=C(CC1Sc2ccccc2NC1=O)Nc1cccc(C(=O)O)c1 (stereo unspecified),21*,14,6,10,7,10,-11,5
COc1ccc(C(CNC(=O)c2ccc3c(c2)C(=O)N(CCC(C)C)C3=O)N2CCOCC2)cc1 (stereo unspecified),29*,13,-25,5,-34,9,-2,12
O=C(c1ccccc1)N(Cc1ccccc1)Cc1ccccc1,-4,nt,-28,nt,-18,8,nt,nt
CC(=O)c1ccc(NC(=S)NC(=O)/C=C/c2ccc(F)cc2)cc1,48*,nt,-35,nt,-15,9,11,13
O=C(Nc1ccccc1N1CCN(c2ccccc2)CC1)c1ccccc1,22*,43,-35,4,-28,11,22,45*
CCCSC(=O)N(CC)CC(=O)Nc1c(CC)cccc1CC,26*,28,-22,7,-22,24,26*,22*
NC(=S)N/N=C/c1ccc(-n2nncc2-c2ccc(Cl)cc2)cc1,6,nt,-10,nt,-12,10,nt,nt
CCCSc1nnc(CSc2nc3ccccc3s2)n1-c1ccccc1,32*,27,-13,3,-11,37,10,50*
COc1ccc(C(=O)Nc2ccc(S(=O)(=O)N3CCOCC3)cc2)cc1,nt,nt,-16,nt,-7,4,nt,nt
OC(C#CCCN1CCCCC1)(c1ccccc1)c1ccccc1,22*,-16,-16,4,-16,5,-8,6
CCCn1c(=O)[nH]c(=O)c2c1nc(-c1ccc(OC(F)F)c(OC)c1)n2CCOC,1,9,-22,10,-28,17,nt,nt
SMILES,GPR7 antag,EP2 modulator,OX1R antag-1,EP2 antag,CHO parental Ca,OX1R antag-2,GPR7 antag cf,MCHR1 antag
COc1cc(C2Nc3ccc4ncccc4c3C3=C2C(=O)CC(C)(C)C3)cc(OC)c1O (stereo unspecified),-7,1,-14,1,-14,20,nt,nt
CC1(c2ccc(OC(F)F)cc2)NC(=O)N(CC(=O)Nc2ccc(F)cc2)C1=O (stereo unspecified),43*,nt,23,nt,15,10,54*,48*
CCOc1ccccc1C(=O)N1CCC(C(=O)c2ccc(F)cc2)CC1,-5,-12,-1,8,-5,8,nt,nt
O=C(CNC(=O)c1cccs1)OCC(=O)c1ccccc1,5,0,3,8,2,9,nt,nt
C/C(=N\NC(=O)c1ccc2c(c1)OCO2)c1ccc(NC(=O)CCCC(=O)O)cc1,22*,nt,nt,nt,nt,nt,4,8
CCCCNc1ccc(C(CC(N)=O)NC(=O)c2cc(C)cc(C)c2)cc1[N+](=O)[O-] (stereo unspecified),-10,nt,-19,nt,-3,28,nt,nt
CCCCOc1ccc(C(=O)N/C(=C\c2cccc([N+](=O)[O-])c2)C(=O)OC(C)C)cc1,-6,21,18,16,-16,25,nt,nt
O=C1CC(c2ccc(O)cc2)Oc2cc(O)cc(O)c21 (stereo unspecified),-5,11,2,12,4,18,nt,nt
c1ccc(-n2ncc3c(NCc4ccco4)ncnc32)cc1,24*,-18,-3,11,4,13,48*,44*
c1ccc2c(c1)Cc1cc3ccccc3nc1-2,-21,nt,-4,nt,-16,28,nt,nt
CN1CCN(CC(=O)Nc2c(C(=O)C3CC3)oc3ccccc23)CC1,21*,-1,-29,8,-3,12,1,10
O=C(c1cc(-c2cccnc2)nc2ccccc12)N1CCCc2ccccc21,24*,-9,-44,5,-14,15,5,23*
CCNC(=S)N(Cc1cc2c(C)ccc(C)c2[nH]c1=O)C1CCCC1,-13,26,-34,10,-21,12,nt,nt
CCC1C(=O)C(CC)C(c2ccccc2)NC1c1ccccc1 (stereo unspecified),-25,nt,-55,nt,-34,12,nt,nt
COc1ccc(C/C(=N\OC(C)=O)c2ccc(OC)cc2)cc1,40*,nt,-12,nt,6,11,15,19
